Test results from ChEMBL document CHEMBL1125204, “Synthesis and biological activity of sinefungin analogues” (J Med Chem, 1991).
Each block holds one compound with its values, some of them ahead of it.

How the values were obtained:
[1] = It is the ratio of Ki value to that of Km.; assay type: ADME
Method in brief: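 Ki/Km ratio for protein-carboxyl methyltransferase in cell-free promastigote extracts, α-globulin as substrate. Ki and Km read from Lineweaver–Burk plots.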

Leishmania donovani [2] = assay: (§1) Apparent kinetic activity measured for protein carboxyl methyltransferase in Leishmania donovani promastigotes; assay type: organism-based
Method in brief: (§2)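 Cell-free extracts of L. donovani promastigotes (strain LRC L-52) assayed for S-adenosylmethionine:protein-carboxyl methyltransferase activity, with α-globulin as the methyl-accepting substrate. Kinetic constants came from Lineweaver–Burk plots and were expressed as a Ki/Km ratio. Protein was measured by the Bradford dye-binding method against a bovine serum albumin standard.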

Leishmania donovani [3] = assay: Cell growth of Leishmania donovani promastigotes measured at 24 hr of 0.26 uM sinefungin treatment before compound (148 uM) addition.; assay type: functional
Method in brief: (§3)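 L. donovani LRC L-52 promastigotes, 0.5×10^6 in 500 μL, grown at 26 °C in 45% DMEM/45% RPMI 1640 (25 mM HEPES pH 7.4) with 10% heat-inactivated FCS. Compounds in water added with 0.26 μM sinefungin. Duplicate wells beside untreated cultures; hemacytometer counts; growth inhibition expressed as % of untreated.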

Leishmania donovani [4] = assay: Cell growth of Leishmania donovani promastigotes measured at 0h of 0.26 uM sinefungin treatment before compound (148 uM) addition.; assay type: functional; method in brief: as §3
Leishmania donovani [5] = assay: Thymidine uptake and incorporation in Leishmania donovani promastigotes measured in the TCA insoluble material at a concentration 1.25 uM.; assay type: functional
Method in brief: (§4)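 Promastigotes at 5×10^8 cells/mL in DMEM/RPMI/FCS medium at 26 °C, equilibrated 3–4 h, then exposed 4 h to compound alone or with 0.026 μM sinefungin. Labelled 1 h with 2.5 μCi/mL [methyl-3H]thymidine and washed in cold PBS. Uptake taken from cold TCA-soluble fraction, incorporation from TCA-insoluble fraction. Protein measured by Lowry method.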

Leishmania donovani [6] = assay: Thymidine uptake and incorporation in Leishmania donovani promastigotes measured in the TCA soluble material at a concentration 1.25 uM.; assay type: functional; method in brief: as §4
Leishmania donovani [7] = assay: Thymidine uptake and incorporation in Leishmania donovani promastigotes measured in the TCA insoluble material at a concentration 1.25 uM in the presence of sinefungin (0.026 uM).; assay type: functional; method in brief: as §4
Leishmania donovani [8] = assay: Thymidine uptake and incorporation in Leishmania donovani promastigotes measured in the TCA soluble material at a concentration 1.25 uM in the presence of sinefungin (0.026 uM).; assay type: functional; method in brief: as §4
Leishmania donovani [9] = assay: Cell growth of Leishmania donovani promastigotes measured at 48 hr of 0.26 uM sinefungin treatment before compound (156 uM) addition.; assay type: functional; method in brief: as §3
Leishmania donovani [10] = assay: Cell growth of Leishmania donovani promastigotes measured at 24 hr of 0.26 uM sinefungin treatment before compound (156 uM) addition.; assay type: functional; method in brief: as §3
Leishmania donovani [11] = assay: Cell growth of Leishmania donovani promastigotes measured at 0h of 0.26 uM sinefungin treatment before compound (156 uM) addition.; assay type: functional; method in brief: as §3
Leishmania donovani [12] = assay: Thymidine uptake and incorporation in Leishmania donovani promastigotes measured in the TCA insoluble material at a concentration 2.1 uM.; assay type: functional; method in brief: as §4
Leishmania donovani [13] = assay: Thymidine uptake and incorporation in Leishmania donovani promastigotes measured in the TCA soluble material at a concentration 2.1 uM.; assay type: functional; method in brief: as §4
Leishmania donovani [14] = assay: Thymidine uptake and incorporation in Leishmania donovani promastigotes measured in the TCA insoluble material at a concentration 2.1 uM in the presence of sinefungin (0.026 uM).; assay type: functional; method in brief: as §4
Leishmania donovani [15] = assay: Thymidine uptake and incorporation in Leishmania donovani promastigotes measured in the TCA soluble material at a concentration 2.1 uM in the presence of sinefungin (0.026 uM).; assay type: functional; method in brief: as §4
Leishmania donovani [16] = assay: Thymidine uptake and incorporation in Leishmania donovani promastigotes measured in the TCA soluble material at a concentration 23.3 uM in the presence of sinefungin (0.026 uM).; assay type: functional; method in brief: as §4
Leishmania donovani [17] = assay: Thymidine uptake and incorporation in Leishmania donovani promastigotes measured in the TCA soluble material at a concentration 11.6 uM.; assay type: functional; method in brief: as §4
Leishmania donovani [18] = assay: Thymidine uptake and incorporation in Leishmania donovani promastigotes measured in the TCA insoluble material at a concentration 23.3 uM in the presence of sinefungin (0.026 uM).; assay type: functional; method in brief: as §4
Leishmania donovani [19] = assay: Cell growth of Leishmania donovani promastigotes measured at 48 hr of 0.26 uM sinefungin treatment before compound (260 uM) addition.; assay type: functional; method in brief: as §3
Leishmania donovani [20] = assay: Cell growth of Leishmania donovani promastigotes measured at 16h of 0.26 uM sinefungin treatment before compound (260 uM) addition.; assay type: functional; method in brief: as §3
Leishmania donovani [21] = assay: Cell growth of Leishmania donovani promastigotes measured at 24 hr of 0.26 uM sinefungin treatment before compound (260 uM) addition.; assay type: functional; method in brief: as §3
Leishmania donovani [22] = assay: Thymidine uptake and incorporation in Leishmania donovani promastigotes measured in the TCA insoluble material at a concentration 11.6 uM in the presence of sinefungin (0.026 uM).; assay type: functional; method in brief: as §4
Leishmania donovani [23] = assay: Thymidine uptake and incorporation in Leishmania donovani promastigotes measured in the TCA soluble material at a concentration 23.3 uM.; assay type: functional; method in brief: as §4
Leishmania donovani [24] = assay: Cell growth of Leishmania donovani promastigotes measured at 0h of 0.26 uM sinefungin treatment before compound (260 uM) addition.; assay type: functional; method in brief: as §3
Leishmania donovani [25] = assay: Thymidine uptake and incorporation in Leishmania donovani promastigotes measured in the TCA insoluble material at a concentration 23.3 uM.; assay type: functional; method in brief: as §4
Leishmania donovani [26] = assay: Thymidine uptake and incorporation in Leishmania donovani promastigotes measured in the TCA insoluble material at a concentration 11.6 uM.; assay type: functional; method in brief: as §4
Leishmania donovani [27] = assay: Thymidine uptake and incorporation in Leishmania donovani promastigotes measured in the TCA soluble material at a concentration 130 uM in the presence of sinefungin (0.026 uM).; assay type: functional; method in brief: as §4
Leishmania donovani [28] = assay: Cell growth of Leishmania donovani promastigotes measured at 0h of 0.26 uM sinefungin treatment before compound (130 uM) addition.; assay type: functional; method in brief: as §3
Leishmania donovani [29] = assay: Thymidine uptake and incorporation in Leishmania donovani promastigotes measured in the TCA insoluble material at a concentration 130 uM in the presence of sinefungin (0.026 uM).; assay type: functional; method in brief: as §4
Leishmania donovani [30] = assay: Cell growth of Leishmania donovani promastigotes measured at 48 hr of 0.26 uM sinefungin treatment before compound (130 uM) addition.; assay type: functional; method in brief: as §3
Leishmania donovani [31] = assay: Cell growth of Leishmania donovani promastigotes measured at 24 hr of 0.26 uM sinefungin treatment before compound (130 uM) addition.; assay type: functional; method in brief: as §3
Leishmania donovani [32] = assay: Cell growth of Leishmania donovani promastigotes measured at 0h of 0.26 uM sinefungin treatment before compound addition.; assay type: functional; method in brief: as §3
Leishmania donovani [33] = assay: Thymidine uptake and incorporation in Leishmania donovani promastigotes measured in the TCA insoluble material.; assay type: functional; method in brief: as §4
Leishmania donovani [34] = assay: Thymidine uptake and incorporation in Leishmania donovani promastigotes measured in the TCA insoluble material in the presence of sinefungin (0.026 uM).; assay type: functional; method in brief: as §4
Leishmania donovani [35] = assay: Thymidine uptake and incorporation in Leishmania donovani promastigotes measured in the TCA soluble material.; assay type: functional; method in brief: as §4
Leishmania donovani [36] = assay: Thymidine uptake and incorporation in Leishmania donovani promastigotes measured in the TCA soluble material in the presence of sinefungin (0.026 uM).; assay type: functional; method in brief: as §4
Leishmania donovani [37] = assay: as §1; assay type: ADME, organism-based; details: in vitro; method in brief: as §2

Structure (SMILES): Nc1ncnc2c1ncn2[C@@H]1O[C@H](CSCC[C@H](N)C(=O)O)[C@@H](O)[C@H]1O [S-ADENOSYLHOMOCYSTEINE]
Ratio [1]: 0.13
Ki (Leishmania donovani [2]): 7.2 µM

Structure (SMILES): NCCC(CN)C[C@H]1OC(n2cnc3c(N)ncnc32)[C@H](O)[C@@H]1O (stereo partly specified)
Ratio [1]: 23.3
Cell growth (Leishmania donovani [3]): 80%
Ki (Leishmania donovani [2]): 1120 µM
Cell growth (Leishmania donovani [4]): 93%

Structure (SMILES): Nc1ncnc2c1ncn2[C@@H]1O[C@H](CC(N)CCCC(O)CO)[C@@H](O)[C@H]1O (stereo partly specified)
Thymidine uptake (Leishmania donovani [16]): 1230950 c.p.m. (mg of protein)-1
Thymidine uptake (Leishmania donovani [17]): 823954 c.p.m. (mg of protein)-1
Thymidine uptake (Leishmania donovani [18]): 3097327 c.p.m. (mg of protein)-1
Cell growth (Leishmania donovani [19]): 41%
Ratio [1]: 8.3
Cell growth (Leishmania donovani [20]): 92%
Cell growth (Leishmania donovani [21]): 59%
Thymidine uptake (Leishmania donovani [22]): 3391425 c.p.m. (mg of protein)-1
Ki (Leishmania donovani [2]): 446 µM
Thymidine uptake (Leishmania donovani [23]): 1020493 c.p.m. (mg of protein)-1
Cell growth (Leishmania donovani [24]): 100%
Thymidine uptake (Leishmania donovani [25]): 4079585 c.p.m. (mg of protein)-1
Thymidine uptake (Leishmania donovani [26]): 3148603 c.p.m. (mg of protein)-1

Structure (SMILES): C=CCCCC(N)C[C@H]1OC(n2cnc3c(N)ncnc32)[C@H](O)[C@@H]1O (stereo partly specified)
Thymidine uptake (Leishmania donovani [27]): 1703083 c.p.m. (mg of protein)-1
Ratio [1]: 15.9
Cell growth (Leishmania donovani [28]): 97%
Thymidine uptake (Leishmania donovani [29]): 2880449 c.p.m. (mg of protein)-1
Cell growth (Leishmania donovani [30]): 41%
Ki (Leishmania donovani [2]): 877 µM
Cell growth (Leishmania donovani [31]): 65%

Structure (SMILES): Nc1ncnc2c1ncn2C1O[C@H](C[C@@H](N)CC[C@@H](N)C(=O)O)[C@@H](O)[C@H]1O (stereo partly specified)
Cell growth (Leishmania donovani [32]): 15%
Thymidine uptake (Leishmania donovani [33]): 956745 c.p.m. (mg of protein)-1
Thymidine uptake (Leishmania donovani [34]): 2197110 c.p.m. (mg of protein)-1
Thymidine uptake (Leishmania donovani [35]): 1741329 c.p.m. (mg of protein)-1
Thymidine uptake (Leishmania donovani [36]): 1583862 c.p.m. (mg of protein)-1

Structure (SMILES): C[S+](CC[C@H](N)C(=O)[O-])C[C@H]1O[C@@H](n2cnc3c(N)ncnc32)[C@H](O)[C@@H]1O (stereo partly specified) [ADEMETIONINE]
Km (Leishmania donovani [37]): 55 µM

Further compounds by falling Ki (Leishmania donovani [2]), results first:

Ratio [1]: 6.9
Ki (Leishmania donovani [2]): 380 µM
Structure (SMILES): Nc1ncnc2c1ncn2[C@@H]1O[C@H](CC(N)CCCC(=O)O)[C@@H](O)[C@H]1O (stereo in doubt; 3b)
Thymidine uptake (Leishmania donovani [12]): 3284127 c.p.m. (mg of protein)-1
Thymidine uptake (Leishmania donovani [13]): 1161185 c.p.m. (mg of protein)-1
Thymidine uptake (Leishmania donovani [14]): 1861835 c.p.m. (mg of protein)-1
Thymidine uptake (Leishmania donovani [15]): 1973260 c.p.m. (mg of protein)-1

Ratio [1]: 3
Ki (Leishmania donovani [2]): 165 µM
Structure (SMILES): Nc1ncnc2c1ncn2[C@@H]1O[C@H](CC(N)CCCC(=O)O)[C@@H](O)[C@H]1O (stereo in doubt; 3a)
Thymidine uptake (Leishmania donovani [5]): 1772064 c.p.m. (mg of protein)-1
Thymidine uptake (Leishmania donovani [6]): 1499100 c.p.m. (mg of protein)-1
Thymidine uptake (Leishmania donovani [7]): 1459000 c.p.m. (mg of protein)-1
Thymidine uptake (Leishmania donovani [8]): 1556483 c.p.m. (mg of protein)-1

Ratio [1]: 2.9
Ki (Leishmania donovani [2]): 140 µM
Structure (SMILES): Nc1ncnc2c1ncn2[C@@H]1O[C@H](CC2CCNC2)[C@@H](O)[C@H]1O (stereo in doubt; 6b)

Ratio [1]: 2.1
Ki (Leishmania donovani [2]): 103 µM
Structure (SMILES): Nc1ncnc2c1ncn2[C@@H]1O[C@H](CC2CCNC2)[C@@H](O)[C@H]1O (stereo in doubt; 6a)
Cell growth (Leishmania donovani [9]): 37%
Cell growth (Leishmania donovani [10]): 74%
Cell growth (Leishmania donovani [11]): 83%
